Measurements reported in ChEMBL document CHEMBL1131312 (J Med Chem, 1998).
≈ marks a conversion by molar mass, not a printed value. Calls of active or inactive are those of the source.

Tests used:
L1210 = test: In vitro cytotoxic activity against murine L1210 leukemia cells.; format: functional, cell-based, Mus musculus
Outline: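 Murine L1210 leukemia cells grown in RPMI 1640 with 10% heat-inactivated horse serum at 37 °C, 5% CO2, used within 40 passages (doubling time 8-10 h). Exponentially growing cells (1.5 × 10^5/well) exposed to a concentration range for 48 h, then counted electronically.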

Mus musculus [1] = test: percent T / C values ([…] / control) against P388 murine leukemia cells at 40 mg/kg dose; format: functional
Outline: (§1)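 CDF1 mice over 18 g implanted iv with 10^6 P388 leukemia cells on day 0 and randomized. Single ip dose on day 1, chosen from 2.5, 10, 40 or 160 mg/kg. Survival and clinical signs followed daily; weights taken days 1, 4 and 8. T/C% is median survival of treated over control × 100; 125-175% is the minimum activity level.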

[2] = Water solubility of the compound; format: ADME; settings: for S: buffer; for solubility: water, read-out: S
DNA topoisomerase II [3] = target: T1, DNA topoisomerase II (Homo sapiens, UniProt P11388+Q02880); test: Concentration of compound at which inhibitory activity detected against DNA topoisomerase II; format: protein assay, Drosophila melanogaster
Mus musculus [4] = test: compound was tested in vivo for inhibition of P388 murine leukemia cells after iv / ip administration.; format: functional; outline: as §1
[5] = Water solubility of the compound; insoluble; format: ADME; settings: buffer
Mus musculus [6] = test: percent T / C values ([…] / control) against P388 murine leukemia cells at 160 mg/kg dose; format: functional; outline: as §1
[7] = in vitro inhibitory activity against tubulin polymerization.; set-up: species or system Ovis aries
Mus musculus [8] = test: Compound was tested in vivo for inhibition of P388 murine leukemia cells after iv / ip administration at 40 mg/ kg; NA indicates inactive; format: functional, organism-based; set-up: dose 40 mg/ kg
Outline: (§2)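 P388 leukemia cells (10^6/mouse) implanted iv in CDF1 mice (>18 g) on day 0. After randomization, single ip dose on day 1 from the series 2.5, 10, 40, 160 mg/kg. Daily clinical checks and death recorded, weights on days 1, 4, 8. Activity scored as median survival treated/control ×100 (T/C, %), with 125–175% as minimum activity (NCI criteria).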

Mus musculus [9] = test: compound was tested in vivo for inhibition of P388 murine leukemia cells after iv / ip administration at 40 mg/ kg; NA indicates inactive; format: functional, organism-based; set-up: dose 40 mg/ kg; outline: as §2
DNA topoisomerase II [10] = target: T1, DNA topoisomerase II; test: In vitro inhibitory activity against DNA topoisomerase II; format: protein assay, Drosophila melanogaster
[11] = Mus musculus, P388, read-out: ED50

Compound | EC50 (DNA topoisomerase II [3]) [nM] | IC50 (L1210; Mus musculus, L1210) [nM] | IC50 [7] [nM] | solubility [2] [mg/mL] | further results
COc1cc([C@@H]2c3cc4c(cc3[C@@H](OC3CC(N(C)C)C5OC(C)OCC5O3)[C@H]3COC(=O)[C@H]23)OCO4)cc(OC)c1O (stereo in doubt; 28) | > 100000 |  |  |  | IC50 (L1210; l1210): 110 nM; T/C max (Mus musculus [1]; 40 mg/kg): 243%; S [2]: 24 mg/mL; ED50 (Mus musculus [4]): 1.7 mg/kg
COc1cc([C@@H]2c3cc4c(cc3[C@@H](OC3CC(NCC#N)C5OC(C)OCC5O3)[C@H]3COC(=O)[C@H]23)OCO4)cc(OC)c1O (stereo partly specified) | > 1000 | 2000 | > 100000 |  | S [5]: Insoluble; T/C max (Mus musculus [6]): 186%; ED50 (Mus musculus [4]; [11]): 20 mg/kg
COc1cc([C@@H]2c3cc4c(cc3[C@@H](O[C@@H]3O[C@@H]5CO[C@@H](C)O[C@H]5[C@H](O)[C@H]3O)[C@H]3COC(=O)[C@H]23)OCO4)cc(OC)c1O [ETOPOSIDE] |  | 200 |  |  | S [2]: 0.01 mg/mL; T/C max (Mus musculus [6]): 242%; ED50 (Mus musculus [4]; [11]): 5 mg/kg
COc1cc([C@@H]2c3cc4c(cc3[C@@H](OC3CC(N5CCOCC5)C5OC(C)OCC5O3)[C@H]3COC(=O)[C@H]23)OCO4)cc(OC)c1O (stereo partly specified) | > 1000 | > 1000 |  |  | S [5]: Insoluble; ED50 (Mus musculus [8]): inactive
COc1cc([C@@H]2c3cc4c(cc3[C@@H](OC3CC(N)C5OC(C)OCC5O3)[C@H]3COC(=O)[C@H]23)OCO4)cc(OC)c1O (stereo in doubt; 17) | > 100000 |  | > 10000 | 11 (≈ 19.2 mM) | IC50 (L1210; l1210): 230 nM; T/C max (Mus musculus [6]): 300%; ED50 (Mus musculus [4]): 5 mg/kg
COc1cc([C@@H]2c3cc4c(cc3[C@@H](O[C@@H]3CC(N)C5OC(C)OCC5O3)[C@H]3COC(=O)[C@H]23)OCO4)cc(OC)c1O (stereo partly specified) | > 100000 | 1300 | > 50000 | 10 (≈ 17.5 mM) | ED50 (Mus musculus [9]): inactive
COc1cc([C@@H]2c3cc4c(cc3[C@@H](OC3CC(N)C(O)C(CN)O3)[C@H]3COC(=O)[C@H]23)OCO4)cc(OC)c1O (stereo partly specified) | > 100000 | 210 | 11000 | 42 (≈ 77.1 mM) | ED50 (Mus musculus [9]): inactive
COc1cc([C@@H]2c3cc4c(cc3[C@@H](OC3CC(N)C(O)C(C)O3)[C@H]3COC(=O)[C@H]23)OCO4)cc(OC)c1O (stereo partly specified) | 5600 | 12000 | > 10000 | 13 (≈ 24.5 mM) | ED50 (Mus musculus [9]): inactive
COc1cc([C@@H]2c3cc4c(cc3C(OC3OC5COC(C)OC5C(O)C3N(C)C)C3COC(=O)[C@@H]32)OCO4)cc(OC)c1O (stereo partly specified) |  |  |  | 15 (≈ 24.4 mM) | EC50 (DNA topoisomerase II [10]): 56000 nM
COc1cc([C@@H]2c3cc4c(cc3CC3COC(=O)[C@@H]32)OCO4)cc(OC)c1O (stereo partly specified) |  |  | 13000 |  | 
COc1cc([C@@H]2c3cc4c(cc3[C@@H](OC3CC(NCCN)C5OC(C)OCC5O3)[C@H]3COC(=O)[C@H]23)OCO4)cc(OC)c1O (stereo partly specified) | > 100000 | 1700 | > 10000 | 40 (≈ 65.1 mM) | ED50 (Mus musculus [9]): inactive
COc1cc([C@@H]2c3cc4c(cc3[C@@H](OC3CC(N(C)C)C5OC(C)OCC5O3)[C@H]3COC(=O)[C@H]23)OCO4)cc(OC)c1O (stereo in doubt; 29) | > 100000 | 90 | > 50000 | 26 (≈ 43.4 mM) | T/C max (Mus musculus [1]; 40 mg/kg): 257%; ED50 (Mus musculus [4]): 5 mg/kg
COc1cc([C@@H]2c3cc4c(cc3[C@@H](OC3CC(N)C5OC(C)OCC5O3)[C@H]3COC(=O)[C@H]23)OCO4)cc(OC)c1O (stereo in doubt; 27) | > 100000 |  | > 50000 |  | IC50 (L1210; l1210): 70 nM; T/C max (Mus musculus [1]): 193%; S [2]: 9 mg/mL; ED50 (Mus musculus [4]): 1.7 mg/kg
COc1cc([C@@H]2c3cc4c(cc3[C@H](O)[C@H]3COC(=O)[C@H]23)OCO4)cc(OC)c1OC [PODOFILOX] |  |  | 3000 |  | 
